pIC50: −log10 of the molar value. Active and inactive are the calls of the source.
Legend:
[1] = test system: Trypanosoma cruzi; experiment: Inhibition of Trypanosoma cruzi epimastigotes Fe-SOD at 10 ug/ml by NBT reduction assay
How it was run: (§1)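 Enzyme from epimastigotes grown without FBS (excreted Fe-SOD), sonicated in STE buffer pH 7.8, centrifuged, supernatant protein by Bradford; human erythrocyte CuZn-SOD for comparison. NBT reduction by superoxide (Beyer–Fridovich): methionine, NBT, Triton X-100, riboflavin, homogenate plus compound; A560 read before and after 10 min UV illumination with stirring. Five separate determinations; Newman–Keuls test against control.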

[2] = Selectivity index, ratio of IC50 for Vero cells to IC50 for Trypanosoma cruzi epimastigote; assay type: toxicity, cell-based; details: monkey, Vero cells versus Trypanosoma cruzi epimastigotes; read-out: Ratio IC50
[3] = test system: Trypanosoma cruzi; experiment: Trypanosomicidal activity against Trypanosoma cruzi epimastigotes assessed as inhibition of L-lactate metabolite excretion after 96 hrs by NMR analysis; assay type: functional
How it was run: (§2)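 Epimastigotes (5 × 10^5 cells/mL) exposed to IC25 of compound for 96 h at 28 °C; supernatant after centrifugation analysed by 1H NMR with DSS reference, compared against untreated cultures.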

[4] = test system: Trypanosoma cruzi; experiment: Antitrypanosomal activity against Trypanosoma cruzi infected in BALB/c mouse assessed as reduction in trypomastigotes at 1 mg/kg, ip dosed for 5 days measured on day 14 post infection; assay type: functional, organism-based; parameters: dose 1 mg/kg
How it was run: (§3)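 Female BALB/c mice infected with trypomastigotes, dosed ip at 1 mg/kg/day on days 5–10 postinfection; vehicle controls. Mandibular vein blood (5 μL) diluted in citrate/lysis buffer pH 7.2; parasites counted under immersion objective every 2 days from day 5 to 30, as parasites/mL.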

[5] = Selectivity ratio of IC50 for Trypanosoma cruzi epimastigotes Fe-SOD to IC50 for human erythrocyte Cu-Zn SOD
[6] = test system: Trypanosoma cruzi; experiment: Trypanosomicidal activity against Trypanosoma cruzi epimastigotes assessed as altered nucleus by TEM analysis; assay type: functional, organism-based
[7] = test system: Trypanosoma cruzi; experiment: Antitrypanosomal activity against Trypanosoma cruzi infected in BALB/c mouse assessed as reduction in anti-organism antibody at 1 mg/kg, ip dosed for 5 days measured on day 40 to 120 post infection; assay type: functional, organism-based; parameters: dose 1 mg/kg
How it was run: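 Infected female BALB/c mice given 1 mg/kg/day ip for 5 days. Serum (1:50 in PBS) on days 40 and 120 tested by ELISA against excreted epimastigote Fe-SOD antigen; absorbance 490 nm, cutoff = negative-control mean + 3 SD; change is day-120 minus day-40 absorbance.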

[8] = Inhibition of Trypanosoma cruzi epimastigotes Fe-SOD by NBT reduction assay; how it was run: as §1
[9] = test system: Trypanosoma cruzi; experiment: Trypanosomicidal activity against Trypanosoma cruzi epimastigotes assessed as reservosomes in cytoplasm by TEM analysis; assay type: functional, organism-based
[10] = test system: Trypanosoma cruzi; experiment: Trypanosomicidal activity against Trypanosoma cruzi epimastigotes assessed as inhibition of acetate metabolite excretion after 96 hrs by NMR analysis; assay type: functional; how it was run: as §2
[11] = test system: Mus musculus; experiment: Toxicity in BALB/c mouse liver infected with Trypanosoma cruzi assessed as lymphocytic infiltrations in portal tracts at 5 mg/kg, ip after 120 days postinfection Histopathological analysis; assay type: organism-based; parameters: dose 5 mg/kg, route intraperitoneal; details: in vivo, 2880 h
How it was run: (§4)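 Livers removed at 120 days postinfection, fixed in 10% buffered formalin, paraffin-embedded, 4–5 μm sections stained with H&E and Masson's trichrome. Blinded scoring of at least 30 fields per slide, 0 (none) to 5 (severe).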

[12] = test system: Trypanosoma cruzi; experiment: Trypanosomicidal activity against Trypanosoma cruzi SN3 epimastigote after 72 hrs by hemocytometric analysis; assay type: functional, organism-based; details: SN3, 72 h
How it was run: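 Exponential-phase SN3 epimastigotes (Grace's medium, 10% FBS, 28 °C) seeded at 5 × 10^4 parasites/well with compounds dissolved in MTL at 1, 10, 25, 50, 100 μM.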

[13] = test system: Vero; experiment: Cytotoxicity against African green monkey Vero cells assessed as cell viability after 72 hrs by flow cytometric analysis; assay type: cell-based; details: Chlorocebus sabaeus
How it was run: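 Vero cells grown in RPMI with 10% inactivated FBS at 37 °C, 5% CO2, seeded at 1 × 10^5 cells/mL, grown 2 days, then exposed to 1–100 μM compound for 72 h. Viability measured by flow cytometry; IC50 by linear regression.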

[14] = test system: Trypanosoma cruzi; experiment: Trypanosomicidal activity against Trypanosoma cruzi infected in Vero cells assessed as reduction in trypomastigotes in culture medium after 10 days by Giemsa staining method; assay type: functional; parameters: scale not given: the % may be the effect or the level left
How it was run: (§5)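 Vero cells infected with metacyclic forms (10:1); compounds at IC25 added at infection for 12 h at 37 °C, then washed out and cultures grown 10 days with medium renewed every 48 h. Infected cells and amastigotes per cell counted in >100 host cells on Giemsa-stained slides; trypomastigotes in medium counted; mean of four determinations.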

[15] = test system: Mus musculus; experiment: Toxicity in BALB/c mouse liver infected with Trypanosoma cruzi assessed as intestinal hemorrhage at 5 mg/kg, ip after 120 days postinfection by Histopathological analysis; assay type: organism-based; parameters: dose 5 mg/kg, route intraperitoneal; details: in vivo, 2880 h; how it was run: as §4
[16] = test system: Trypanosoma cruzi; experiment: Trypanosomicidal activity against Trypanosoma cruzi infected in Vero cells assessed as reduction in rate of infection after 10 days by Giemsa staining method; assay type: functional; parameters: scale not given: the % may be the effect or the level left; how it was run: as §5
[17] = test system: Trypanosoma cruzi; experiment: Trypanosomicidal activity against Trypanosoma cruzi epimastigotes assessed as inhibition of succinate metabolite excretion after 96 hrs by NMR analysis; assay type: functional; how it was run: as §2
[18] = Selectivity index, ratio of IC50 for Vero cells to IC50 for Trypanosoma cruzi anexic amastigote; assay type: toxicity, cell-based; details: monkey, Vero cells versus Trypanosoma cruzi axenic amastigotes; read-out: Ratio IC50
[19] = test system: Trypanosoma cruzi; experiment: Trypanosomicidal activity against Trypanosoma cruzi SN3 anexic amastigote after 48 hrs by hemocytometric analysis; assay type: functional, organism-based; details: SN3, 48 h
How it was run: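 Axenic amastigotes obtained from epimastigotes after 3 days in supplemented M199 (10% FCS, pH 5.4, 37 °C).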

[20] = test system: Trypanosoma cruzi; experiment: Trypanosomicidal activity against Trypanosoma cruzi epimastigotes assessed as intense vacuolization of protozoan cells by TEM analysis; assay type: functional, organism-based
[21] = test system: Trypanosoma cruzi; experiment: Inhibition of Trypanosoma cruzi epimastigotes Fe-SOD at 25 ug/ml by NBT reduction assay; how it was run: as §1
[22] = test system: Trypanosoma cruzi; experiment: Inhibition of Trypanosoma cruzi epimastigotes Fe-SOD at 50 ug/ml by NBT reduction assay; how it was run: as §1
[23] = Selectivity index, ratio of IC50 for Vero cells to IC50 for Trypanosoma cruzi intracellular amastigote infected in Vero cells; assay type: toxicity, cell-based; details: monkey; read-out: Ratio IC50
[24] = test system: Trypanosoma cruzi; experiment: Trypanosomicidal activity against Trypanosoma cruzi infected in Vero cells assessed as reduction in amastigotes per infected Vero cells after 6 days by Giemsa staining method; assay type: functional; parameters: scale not given: the % may be the effect or the level left
[25] = target: Superoxide dismutase [Cu-Zn], SOD1 (Homo sapiens) (UniProt P00441); experiment: Activity of human erythrocyte Cu-Zn SOD by NBT reduction assay
[26] = test system: Mus musculus; experiment: Toxicity in BALB/c mouse liver infected with Trypanosoma cruzi assessed as blood vessels with thickened walls at 5 mg/kg, ip after 120 days postinfection by Histopathological analysis; assay type: organism-based, Blood vessel; parameters: dose 5 mg/kg, route intraperitoneal; details: in vivo, 2880 h; how it was run: as §4
[27] = test system: Trypanosoma cruzi; experiment: Trypanosomicidal activity against Trypanosoma cruzi SN3 amastigote infected in Vero cells after 72 hrs by Giemsa staining method; assay type: functional, organism-based
How it was run: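 Vero cells seeded at 1 × 10^4/well on coverslips, grown 2 days, infected with metacyclic forms (10:1) for 24 h, washed, then treated at 1–100 μM for 72 h in RPMI/10% FBS. Amastigote reduction scored on methanol-fixed Giemsa-stained slides; four determinations; IC50.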

[28] = test system: Mus musculus; experiment: Toxicity in BALB/c mouse liver infected with Trypanosoma cruzi assessed as granulomas with limphocitic infiltration at 5 mg/kg, ip after 120 days postinfection by Histopathological analysis; assay type: organism-based; parameters: dose 5 mg/kg, route intraperitoneal; details: in vivo, 2880 h; how it was run: as §4
[29] = test system: Mus musculus; experiment: Toxicity in BALB/c mouse liver infected with Trypanosoma cruzi assessed as delocalized hepatic destruction at 5 mg/kg, ip after 120 days postinfection by Histopathological analysis; assay type: organism-based; parameters: dose 5 mg/kg, route intraperitoneal; details: in vivo, 2880 h; how it was run: as §4
[30] = test system: Mus musculus; experiment: Toxicity in BALB/c mouse liver infected with Trypanosoma cruzi assessed as hepatic destruction in portal tracts at 5 mg/kg, ip after 120 days postinfection by Histopathological analysis; assay type: organism-based; parameters: dose 5 mg/kg, route intraperitoneal; details: in vivo, 2880 h; how it was run: as §4
[31] = test system: Trypanosoma cruzi; experiment: Antitrypanosomal activity against Trypanosoma cruzi infected in BALB/c mouse assessed as reduction in parasitemia at 1 mg/kg, ip dosed for 5 days measured on day 30 post infection; assay type: functional; parameters: scale not given: the % may be the effect or the level left; details: route intraperitoneal; how it was run: as §3
[32] = test system: Mus musculus; experiment: Toxicity in BALB/c mouse liver infected with Trypanosoma cruzi assessed as necrotic cells in portal tracts at 5 mg/kg, ip after 120 days postinfection by Histopathological analysis; assay type: organism-based; parameters: dose 5 mg/kg, route intraperitoneal; details: in vivo, 2880 h; how it was run: as §4
[33] = test system: Trypanosoma cruzi; experiment: Trypanosomicidal activity against Trypanosoma cruzi epimastigotes assessed as very electron dense protozoan cells by TEM analysis; assay type: functional, organism-based
[34] = test system: Trypanosoma cruzi; experiment: Trypanosomicidal activity against Trypanosoma cruzi epimastigotes assessed as distorted shape of protozoan cells by TEM analysis; assay type: functional, organism-based

Chain of Superoxide dismutase [Cu-Zn], SOD1 (Homo sapiens) (P00441 whole entry, looked up): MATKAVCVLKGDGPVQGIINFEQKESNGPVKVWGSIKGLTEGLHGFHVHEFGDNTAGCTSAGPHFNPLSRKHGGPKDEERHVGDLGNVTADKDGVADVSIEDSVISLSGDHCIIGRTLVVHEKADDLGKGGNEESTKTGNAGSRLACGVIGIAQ

Compound	selectivity ratio [2]	Activity [4]	pIC50 [8]	inhibition (INH) [10] [%]	Activity [11]	pIC50 [12]	pIC50 [13]	Activity [14] [%]	Activity [15]	Activity [16] [%]	inhibition (INH) [17] [%]	selectivity ratio [18]	pIC50 [19]	Activity [20]	inhibition [21] [%]	inhibition [22] [%]	selectivity ratio [23]	Activity [24] [%]	Activity [25] [U/mg]	Activity [26]	other results
Cl.Cn1nc2cc1CNCCNCCNCc1cc(n(C)n1)CNCCNCCNC2	137	Active	5.38	15	Non-toxic	5.89	3.75	64	Non-toxic	80	70	20.3	5.06	Active	70	98	27.5	42	23.4	Toxic	inhibition [1]: 75%; inhibition (INH) [3]: 58%; Ratio IC50 [5]: 23; Activity [6]: Active; Activity [7]: Active; Activity [9]: Active; pIC50 [27]: 5.19; Activity [28]: Non-toxic; Activity [29]: Non-toxic; Activity [30]: Non-toxic; Activity [31]: 39%; Activity [32]: Non-toxic
Cl.c1ccc(Cn2nc3cc2CNCCNCCNCc2cc(n(Cc4ccccc4)n2)CNCCNCCNC3)cc1	11.8	Active	4.54	23	Toxic	4.78	3.71	34	Toxic	>50	19	19.5	5.00	Active	70	98	14.2	26	23.4	Toxic	Activity [33]: Active; Activity [34]: Active; pIC50 [27]: 4.86; Activity [28]: Toxic; Activity [29]: Non-toxic; Activity [30]: Non-toxic; Activity [31]: 16%; Activity [32]: Non-toxic

From ChEMBL document CHEMBL2069181, “In vitro and in vivo trypanosomicidal activity of pyrazole-containing macrocyclic and macrobicyclic polyamines: their action on acute and chronic phases of Chagas disease” (J Med Chem, 2012)
